The source made the active and inactive calls. The calls are words filed in the database; no cut-off is given here.
How the values were obtained:
Type in all cases: functional
Blastomyces dermatitidis [1] = assay: Antifungal activity against Blastomyces dermatitidis Gilchrist & Stokes isolate 1107 at 10 ug/ml after 2 weeks (reference value: 35 mm); details: Gilchrist & Stokes isolate 1107, 336 h, read-out: DIZ
Method in brief: (§1)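 Mycelial phase grown on Sabouraud dextrose agar at 25°C. Agar pH was set to 6 before the test solution was added and was 5.0-5.5 after. Test solutions contained HOAc and Me2SO, and solvent and blank controls were included. Each quadrant was center-inoculated with a 2 × 2 mm piece of a 2-week-old mycelial culture. Colony diameter was measured weekly for 3 weeks and reported as total increments (mm). Duplicates were run.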

Blastomyces dermatitidis [2] = assay: Antifungal activity against Blastomyces dermatitidis Gilchrist & Stokes isolate 1107 at 100 ug/ml after 3 weeks (reference value: 40 mm); details: Gilchrist & Stokes isolate 1107, 504 h, read-out: DIZ; method in brief: as §1
Blastomyces dermatitidis [3] = assay: Antifungal activity against Blastomyces dermatitidis Gilchrist & Stokes isolate 1107 at 80 ug/ml after 3 weeks (reference value: 40 mm); details: Gilchrist & Stokes isolate 1107, 504 h, read-out: DIZ; method in brief: as §1
Blastomyces dermatitidis [4] = assay: Antifungal activity against Blastomyces dermatitidis Gilchrist & Stokes isolate 1107 at 40 ug/ml after 3 weeks (reference value: 40 mm); details: Gilchrist & Stokes isolate 1107, 504 h, read-out: DIZ; method in brief: as §1
Blastomyces dermatitidis [5] = assay: Antifungal activity against Blastomyces dermatitidis Gilchrist & Stokes isolate 1107 at 10 ug/ml after 3 weeks (reference value: 40 mm); details: Gilchrist & Stokes isolate 1107, 504 h, read-out: DIZ; method in brief: as §1
Histoplasma capsulatum [6] = assay: Antifungal activity against Histoplasma capsulatum Darling isolate 1098 at 10 ug/ml after 3 weeks (reference value: 28 mm); details: Darling isolate 1098, 504 h, read-out: DIZ
Histoplasma capsulatum [7] = assay: Antifungal activity against Histoplasma capsulatum Darling isolate 1106 at 100 ug/ml after 1 week (reference value: 14 mm)
Histoplasma capsulatum [8] = assay: Antifungal activity against Histoplasma capsulatum Darling isolate 1106 at 20 ug/ml after 1 week (reference value: 14 mm); details: Darling isolate 1106, 168 h, read-out: DIZ
Histoplasma capsulatum [9] = assay: Antifungal activity against Histoplasma capsulatum Darling isolate 1106 at 10 ug/ml after 1 week (reference value: 14 mm); details: Darling isolate 1106, 168 h, read-out: DIZ
Histoplasma capsulatum [10] = assay: Antifungal activity against Histoplasma capsulatum Darling isolate 1106 at 100 ug/ml after 2 weeks (reference value: 25 mm); details: Darling isolate 1106, 336 h, read-out: DIZ
Histoplasma capsulatum [11] = assay: Antifungal activity against Histoplasma capsulatum Darling isolate 1106 at 80 ug/ml after 2 weeks (reference value: 25 mm); details: Darling isolate 1106, 336 h, read-out: DIZ
Histoplasma capsulatum [12] = assay: Antifungal activity against Histoplasma capsulatum Darling isolate 1106 at 60 ug/ml after 2 weeks (reference value: 25 mm); details: Darling isolate 1106, 336 h, read-out: DIZ
Histoplasma capsulatum [13] = assay: Antifungal activity against Histoplasma capsulatum Darling isolate 1106 at 40 ug/ml after 2 weeks (reference value: 25 mm); details: Darling isolate 1106, 336 h, read-out: DIZ
Histoplasma capsulatum [14] = assay: Antifungal activity against Histoplasma capsulatum Darling isolate 1106 at 20 ug/ml after 2 weeks (reference value: 25 mm); details: Darling isolate 1106, 336 h, read-out: DIZ
Histoplasma capsulatum [15] = assay: Antifungal activity against Histoplasma capsulatum Darling isolate 1106 at 100 ug/ml after 3 weeks (reference value: 31 mm); details: Darling isolate 1106, 504 h, read-out: DIZ
Histoplasma capsulatum [16] = assay: Antifungal activity against Histoplasma capsulatum Darling isolate 1106 at 60 ug/ml after 3 weeks (reference value: 31 mm); details: Darling isolate 1106, 504 h, read-out: DIZ
Histoplasma capsulatum [17] = assay: Antifungal activity against Histoplasma capsulatum Darling isolate 1106 at 40 ug/ml after 3 weeks (reference value: 31 mm); details: Darling isolate 1106, 504 h, read-out: DIZ
Blastomyces dermatitidis [18] = assay: Antifungal activity against Blastomyces dermatitidis Gilchrist & Stokes isolate 1099 at 60 ug/ml after 1 week (reference value: 14 mm)
Blastomyces dermatitidis [19] = assay: Antifungal activity against Blastomyces dermatitidis Gilchrist & Stokes isolate 1099 at 40 ug/ml after 1 week (reference value: 14 mm)
Blastomyces dermatitidis [20] = assay: Antifungal activity against Blastomyces dermatitidis Gilchrist & Stokes isolate 1099 at 10 ug/ml after 1 week (reference value: 14 mm); method in brief: as §1
Blastomyces dermatitidis [21] = assay: Antifungal activity against Blastomyces dermatitidis Gilchrist & Stokes isolate 1099 at 100 ug/ml after 2 weeks (reference value: 27 mm)
Blastomyces dermatitidis [22] = assay: Antifungal activity against Blastomyces dermatitidis Gilchrist & Stokes isolate 1099 at 80 ug/ml after 2 weeks (reference value: 27 mm)
Blastomyces dermatitidis [23] = assay: Antifungal activity against Blastomyces dermatitidis Gilchrist & Stokes isolate 1099 at 100 ug/ml after 3 weeks (reference value: 34 mm); details: Gilchrist & Stokes isolate 1099, 504 h, read-out: DIZ; method in brief: as §1
Blastomyces dermatitidis [24] = assay: Antifungal activity against Blastomyces dermatitidis Gilchrist & Stokes isolate 1099 at 80 ug/ml after 3 weeks (reference value: 34 mm); details: Gilchrist & Stokes isolate 1099, 504 h, read-out: DIZ; method in brief: as §1
Blastomyces dermatitidis [25] = assay: Antifungal activity against Blastomyces dermatitidis Gilchrist & Stokes isolate 1099 at 40 ug/ml after 3 weeks (reference value: 34 mm); details: Gilchrist & Stokes isolate 1099, 504 h, read-out: DIZ; method in brief: as §1
Blastomyces dermatitidis [26] = assay: Antifungal activity against Blastomyces dermatitidis Gilchrist & Stokes isolate 1099 at 10 ug/ml after 3 weeks (reference value: 34 mm); details: Gilchrist & Stokes isolate 1099, 504 h, read-out: DIZ; method in brief: as §1
Blastomyces dermatitidis [27] = assay: Antifungal activity against Blastomyces dermatitidis Gilchrist & Stokes isolate 1107 at 80 ug/ml after 1 week (reference value: 20 mm)
Blastomyces dermatitidis [28] = assay: Antifungal activity against Blastomyces dermatitidis Gilchrist & Stokes isolate 1107 at 60 ug/ml after 1 week (reference value: 20 mm)
Blastomyces dermatitidis [29] = assay: Antifungal activity against Blastomyces dermatitidis Gilchrist & Stokes isolate 1107 at 20 ug/ml after 1 week (reference value: 20 mm); method in brief: as §1
Blastomyces dermatitidis [30] = assay: Antifungal activity against Blastomyces dermatitidis Gilchrist & Stokes isolate 1107 at 60 ug/ml after 2 weeks (reference value: 35 mm); details: Gilchrist & Stokes isolate 1107, 336 h, read-out: DIZ; method in brief: as §1
Histoplasma capsulatum [31] = assay: Antifungal activity against Histoplasma capsulatum Darling isolate 1098 at 80 ug/ml after 1 week (reference value: 12 mm); details: Darling isolate 1098, 168 h, read-out: DIZ
Histoplasma capsulatum [32] = assay: Antifungal activity against Histoplasma capsulatum Darling isolate 1098 at 20 ug/ml after 1 week (reference value: 12 mm); details: Darling isolate 1098, 168 h, read-out: DIZ
Histoplasma capsulatum [33] = assay: Antifungal activity against Histoplasma capsulatum Darling isolate 1098 at 10 ug/ml after 1 week (reference value: 12 mm); details: Darling isolate 1098, 168 h, read-out: DIZ
Histoplasma capsulatum [34] = assay: Antifungal activity against Histoplasma capsulatum Darling isolate 1098 at 80 ug/ml after 2 weeks (reference value: 21 mm); details: Darling isolate 1098, 336 h, read-out: DIZ
Histoplasma capsulatum [35] = assay: Antifungal activity against Histoplasma capsulatum Darling isolate 1098 at 60 ug/ml after 2 weeks (reference value: 21 mm); details: Darling isolate 1098, 336 h, read-out: DIZ
Histoplasma capsulatum [36] = assay: Antifungal activity against Histoplasma capsulatum Darling isolate 1098 at 10 ug/ml after 2 weeks (reference value: 21 mm); details: Darling isolate 1098, 336 h, read-out: DIZ
Histoplasma capsulatum [37] = assay: Antifungal activity against Histoplasma capsulatum Darling isolate 1098 at 80 ug/ml after 3 weeks (reference value: 28 mm); details: Darling isolate 1098, 504 h, read-out: DIZ
Histoplasma capsulatum [38] = assay: Antifungal activity against Histoplasma capsulatum Darling isolate 1098 at 60 ug/ml after 3 weeks (reference value: 28 mm); details: Darling isolate 1098, 504 h, read-out: DIZ
Histoplasma capsulatum [39] = assay: Antifungal activity against Histoplasma capsulatum Darling isolate 1098 at 40 ug/ml after 3 weeks (reference value: 28 mm); details: Darling isolate 1098, 504 h, read-out: DIZ

## C[C@@H]1[C@H](O)[C@@H](C)/C=C/C=C/C=C/C=C/C=C/C=C/C=C/[C@H](O[C@@H]2O[C@H](C)[C@@H](O)[C@H](N)[C@@H]2O)C[C@@H]2O[C@](O)(C[C@@H](O)C[C@@H](O)[C@H](O)CC[C@@H](O)C[C@@H](O)CC(=O)O[C@H]1C)C[C@H](O)[C@H]2C(=O)O [AMPHOTERICIN B]
Blastomyces dermatitidis [1]
  zone of inhibition at 10 µg/mL: 9 mm
Blastomyces dermatitidis [2]
  zone of inhibition at 100 µg/mL: 11 mm
Blastomyces dermatitidis [3]
  zone of inhibition at 80 µg/mL: 15 mm
Blastomyces dermatitidis [4]
  zone of inhibition at 40 µg/mL: 13 mm
Blastomyces dermatitidis [5]
  zone of inhibition at 10 µg/mL: 15 mm
Histoplasma capsulatum [6]
  zone of inhibition at 10 µg/mL: 19 mm
Histoplasma capsulatum [7]
  Activity: inactive
Histoplasma capsulatum [8]
  zone of inhibition at 20 µg/mL: 6 mm
Histoplasma capsulatum [9]
  zone of inhibition at 10 µg/mL: 7 mm
Histoplasma capsulatum [10]
  zone of inhibition at 100 µg/mL: 6 mm
Histoplasma capsulatum [11]
  zone of inhibition at 80 µg/mL: 7 mm
Histoplasma capsulatum [12]
  zone of inhibition at 60 µg/mL: 9 mm
Histoplasma capsulatum [13]
  zone of inhibition at 40 µg/mL: 9 mm
Histoplasma capsulatum [14]
  zone of inhibition at 20 µg/mL: 7 mm
Histoplasma capsulatum [15]
  zone of inhibition at 100 µg/mL: 10 mm
Histoplasma capsulatum [16]
  zone of inhibition at 60 µg/mL: 13 mm
Histoplasma capsulatum [17]
  zone of inhibition at 40 µg/mL: 13 mm
Blastomyces dermatitidis [18]
  Activity: Active
Blastomyces dermatitidis [19]
  Activity: Active
Blastomyces dermatitidis [20]
  Activity: Active
Blastomyces dermatitidis [21]
  Activity: Active
Blastomyces dermatitidis [22]
  Activity: Active
Blastomyces dermatitidis [23]
  zone of inhibition at 100 µg/mL: 2 mm
Blastomyces dermatitidis [24]
  zone of inhibition at 80 µg/mL: 2 mm
Blastomyces dermatitidis [25]
  zone of inhibition at 40 µg/mL: 4 mm
Blastomyces dermatitidis [26]
  zone of inhibition at 10 µg/mL: 11 mm
Blastomyces dermatitidis [27]
  Activity: inactive
Blastomyces dermatitidis [28]
  Activity: inactive
Blastomyces dermatitidis [29]
  Activity: inactive
Blastomyces dermatitidis [30]
  zone of inhibition at 60 µg/mL: 10 mm
Histoplasma capsulatum [31]
  zone of inhibition at 80 µg/mL: 4 mm
Histoplasma capsulatum [32]
  zone of inhibition at 20 µg/mL: 8 mm
Histoplasma capsulatum [33]
  zone of inhibition at 10 µg/mL: 8 mm
Histoplasma capsulatum [34]
  zone of inhibition at 80 µg/mL: 10 mm
Histoplasma capsulatum [35]
  zone of inhibition at 60 µg/mL: 9 mm
Histoplasma capsulatum [36]
  zone of inhibition at 10 µg/mL: 14 mm
Histoplasma capsulatum [37]
  zone of inhibition at 80 µg/mL: 14 mm
Histoplasma capsulatum [38]
  zone of inhibition at 60 µg/mL: 13 mm
Histoplasma capsulatum [39]
  zone of inhibition at 40 µg/mL: 16 mm

Reference: ChEMBL document CHEMBL3272198, “Preparation and in vitro antifungal activities of some quinolizidine derived hemiaminals and beta-tert-amino sulfides” (1976)
